ChEMBL document CHEMBL1154352, “Toll-like receptor 7 selective synthetic oligoribonucleotide agonists: synthesis and structure-activity relationship studies” (J Med Chem, 2009)
The source made the active and inactive calls. The calls are words filed in the database; no cut-off is given here.

Experiments:
Splenocyte [1] = test: Immunomodulatory activity in C57BL/6 mouse splenocytes bearing TLR7 receptor assessed as IL6 release at 100 ug/ml after 24 hrs by ELISA; format: functional, cell-based
Method in brief: (§1)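 C57BL/6 splenocytes in RPMI 1640 with 10% FBS, penicillin/streptomycin, 2 mM L-glutamine, plated at 5 × 10^6 cells/mL; compounds in PBS added, 37 °C for 24 h. Supernatant IL-12 and IL-6 by ELISA; representative of three independent experiments.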

PBMC [2] = test: Immunomodulatory activity in human PBMC assessed as induction of TNFalpha at 100 ug/ml after 24 hrs; format: functional, cell-based
Method in brief: (§2)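 Human PBMCs plated at 5 × 10^6 cells/mL; compounds dissolved in PBS added at various concentrations, 37 °C for 24 h. Supernatant cytokines/chemokines quantified with human Luminex multiplex kit.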

PBMC [3] = test: Immunomodulatory activity in human PBMC assessed as induction of IFN-alpha at 100 ug/ml after 24 hrs
[4] = Metabolic stability in human serum assessed as full length product remaining after 10 mins by HPLC; format: ADME, cell-free; conditions: read-out: Stability
Method in brief: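 About 0.5 A260 units compound in 1% human serum in PBS, 37 °C; aliquot taken at 10 min, analysed by anion-exchange HPLC for percent intact full-length product.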

Splenocyte [5] = test: Immunomodulatory activity in C57BL/6 mouse splenocytes bearing TLR7 receptor assessed as IL12 release at 100 ug/ml after 24 hrs by ELISA; format: functional, cell-based; method in brief: as §1
[6] = target: T1, Toll-like receptor 8 (Homo sapiens) (UniProt Q9NR97); test: Activation of human TLR8 expressed in HEK293XL assessed as fold induction of NF-kappaB activity at 50 ug/ml after 18 hrs by reporter gene assay relative to control
T1 sequence (whole entry): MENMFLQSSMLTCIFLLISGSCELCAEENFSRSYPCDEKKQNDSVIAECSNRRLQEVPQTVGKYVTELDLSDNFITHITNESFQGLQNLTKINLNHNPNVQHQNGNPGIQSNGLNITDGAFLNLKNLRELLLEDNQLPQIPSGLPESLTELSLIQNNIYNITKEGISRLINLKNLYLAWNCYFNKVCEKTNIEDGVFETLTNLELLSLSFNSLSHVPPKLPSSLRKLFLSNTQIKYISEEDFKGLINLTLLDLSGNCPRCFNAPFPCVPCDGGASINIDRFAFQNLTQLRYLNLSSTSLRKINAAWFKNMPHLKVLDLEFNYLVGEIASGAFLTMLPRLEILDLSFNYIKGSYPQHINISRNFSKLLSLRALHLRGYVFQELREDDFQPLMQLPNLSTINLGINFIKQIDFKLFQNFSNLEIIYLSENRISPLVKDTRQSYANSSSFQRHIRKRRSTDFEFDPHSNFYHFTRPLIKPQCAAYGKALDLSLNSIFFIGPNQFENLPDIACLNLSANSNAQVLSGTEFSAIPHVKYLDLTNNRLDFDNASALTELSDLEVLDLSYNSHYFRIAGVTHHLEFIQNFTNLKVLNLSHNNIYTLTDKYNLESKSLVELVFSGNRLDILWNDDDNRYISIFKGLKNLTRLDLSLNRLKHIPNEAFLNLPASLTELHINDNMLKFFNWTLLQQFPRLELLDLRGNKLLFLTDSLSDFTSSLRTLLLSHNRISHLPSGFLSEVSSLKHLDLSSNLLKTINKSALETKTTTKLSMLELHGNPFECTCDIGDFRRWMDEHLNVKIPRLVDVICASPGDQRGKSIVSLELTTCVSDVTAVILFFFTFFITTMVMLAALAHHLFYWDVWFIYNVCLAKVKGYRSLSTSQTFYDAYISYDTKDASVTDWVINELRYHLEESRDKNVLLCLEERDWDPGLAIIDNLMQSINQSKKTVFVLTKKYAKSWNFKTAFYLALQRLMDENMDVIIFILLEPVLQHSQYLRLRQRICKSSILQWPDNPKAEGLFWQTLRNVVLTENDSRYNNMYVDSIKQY
Method in brief: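 HEK293 cells stably expressing human TLR7 or TLR8, transiently transfected with SEAP reporter plasmid; medium replaced, SIMRA compounds added, 18 h incubation. Supernatant SEAP measured by QuantiBlue; expressed as fold increase in NF-κB activity over PBS control. Tabulated data at 50 μg/mL, representative of three independent experiments.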

[7] = target: T2, Toll-like receptor 9 (Mus musculus) (UniProt Q9EQU3); test: Activation of mouse TLR9 expressed in HEK293 assessed as induction of NF-kappaB activity reporter gene assay; format: cell-based
T2 sequence (whole entry): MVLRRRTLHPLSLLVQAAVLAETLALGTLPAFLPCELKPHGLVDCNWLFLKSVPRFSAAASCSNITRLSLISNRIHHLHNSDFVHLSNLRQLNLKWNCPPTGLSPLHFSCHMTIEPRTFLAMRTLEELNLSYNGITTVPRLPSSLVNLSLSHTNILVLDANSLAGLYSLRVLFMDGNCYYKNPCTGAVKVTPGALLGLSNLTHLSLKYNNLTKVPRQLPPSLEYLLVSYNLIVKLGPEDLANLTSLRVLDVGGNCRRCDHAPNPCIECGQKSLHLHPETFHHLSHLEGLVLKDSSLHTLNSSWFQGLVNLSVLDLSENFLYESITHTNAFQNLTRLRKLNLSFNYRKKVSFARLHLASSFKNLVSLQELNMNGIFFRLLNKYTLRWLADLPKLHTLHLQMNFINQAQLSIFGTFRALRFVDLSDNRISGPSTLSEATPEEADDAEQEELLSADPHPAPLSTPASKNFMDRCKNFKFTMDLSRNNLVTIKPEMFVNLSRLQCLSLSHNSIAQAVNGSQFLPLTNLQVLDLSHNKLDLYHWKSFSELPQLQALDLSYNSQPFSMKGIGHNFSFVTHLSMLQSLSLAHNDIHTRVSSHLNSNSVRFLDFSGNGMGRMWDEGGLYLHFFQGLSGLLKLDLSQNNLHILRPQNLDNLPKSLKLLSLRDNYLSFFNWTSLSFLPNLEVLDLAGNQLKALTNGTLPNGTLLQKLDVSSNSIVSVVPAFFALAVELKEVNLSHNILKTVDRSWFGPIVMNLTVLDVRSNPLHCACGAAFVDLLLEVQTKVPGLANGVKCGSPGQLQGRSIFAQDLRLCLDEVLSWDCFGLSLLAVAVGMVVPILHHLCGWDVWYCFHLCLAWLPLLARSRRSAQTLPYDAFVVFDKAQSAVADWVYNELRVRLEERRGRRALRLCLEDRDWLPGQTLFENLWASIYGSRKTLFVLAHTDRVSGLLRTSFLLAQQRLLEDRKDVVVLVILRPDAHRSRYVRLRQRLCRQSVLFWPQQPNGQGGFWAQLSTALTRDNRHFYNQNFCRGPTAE

[8] = target: Toll-like receptor 3 (Homo sapiens) (UniProt O15455); test: Activation of human TLR3 expressed in HEK293 assessed as induction of NF-kappaB activity reporter gene assay; format: cell-based
PBMC [9] = test: Immunomodulatory activity in human PBMC assessed as induction of IL12 at 100 ug/ml after 24 hrs; format: functional, cell-based; method in brief: as §2

Chain of Toll-like receptor 3 (Homo sapiens) (O15455 whole entry): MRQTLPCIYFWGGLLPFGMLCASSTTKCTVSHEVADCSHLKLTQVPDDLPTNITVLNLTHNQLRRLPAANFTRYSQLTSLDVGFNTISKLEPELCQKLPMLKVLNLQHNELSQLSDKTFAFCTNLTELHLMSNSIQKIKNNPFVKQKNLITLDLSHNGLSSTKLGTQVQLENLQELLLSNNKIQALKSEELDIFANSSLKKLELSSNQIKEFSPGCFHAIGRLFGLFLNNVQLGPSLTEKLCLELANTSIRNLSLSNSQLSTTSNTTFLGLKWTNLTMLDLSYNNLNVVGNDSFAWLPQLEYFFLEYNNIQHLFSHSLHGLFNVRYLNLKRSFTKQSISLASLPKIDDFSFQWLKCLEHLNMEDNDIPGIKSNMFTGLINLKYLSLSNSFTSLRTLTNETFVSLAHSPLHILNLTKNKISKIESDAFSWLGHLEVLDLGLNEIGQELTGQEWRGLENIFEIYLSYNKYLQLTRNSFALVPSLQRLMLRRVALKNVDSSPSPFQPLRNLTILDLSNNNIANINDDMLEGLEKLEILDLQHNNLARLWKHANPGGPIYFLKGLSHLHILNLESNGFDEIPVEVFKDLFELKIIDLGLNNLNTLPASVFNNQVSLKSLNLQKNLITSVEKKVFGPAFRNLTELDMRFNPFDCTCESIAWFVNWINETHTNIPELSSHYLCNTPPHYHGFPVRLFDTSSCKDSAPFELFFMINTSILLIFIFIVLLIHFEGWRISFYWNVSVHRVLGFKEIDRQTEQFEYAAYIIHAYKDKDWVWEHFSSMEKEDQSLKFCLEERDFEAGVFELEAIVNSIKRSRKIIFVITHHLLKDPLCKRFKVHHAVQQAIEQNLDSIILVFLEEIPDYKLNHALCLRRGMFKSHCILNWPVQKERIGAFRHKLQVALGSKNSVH

Row | Activity (Splenocyte [1]) | remaining at 10 min [4] [%] | Activity (Splenocyte [5]) | fold change (FC) [6] | Activity [7] | Activity [8] | Compound | Activity (PBMC [2]) [pg/mL] | IFN-alpha (PBMC [3]) [pg/mL] | Activity (PBMC [9]) [pg/mL]
1 | Active | 85 | Active | 1.5 | inactive | inactive | Nc1ccn([C@@H]2O[C@H](CO)[C@@H](OP(=O)(S)OC[C@H]3O[C@@H](n4ccc(=O)[nH]c4=O)[C@H](O)[C@@H]3OP(=O)(S)OC[C@H]3O[C@@H](n4ccc(=O)[nH]c4=O)[C@H](O)[C@@H]3OP(=O)(S)OC[C@H]3O[C@@H](n4ccc5c(=O)[nH]c(N)nc54)[C@H](O)[C@@H]3OP(=O)(S)OC[C@H]3O[C@@H](n4ccc(=O)[nH]c4=O)[C@H](O)[C@@H]3OP(=O)(S)OC[C@H]3O[C@@H](n4ccc5c(=O)[nH]c(N)nc54)[C@H](O)[C@@H]3OP(=O)(S)OC[C@H]3O[C@@H](n4cnc5c(N)ncnc54)[C@H](O)[C@@H]3OP(=O)(S)OC[C@H]3O[C@@H](n4ccc5c(=O)[nH]c(N)nc54)[C@H](O)[C@@H]3OP(=O)(S)OC[C@H]3O[C@@H](n4ccc(N)nc4=O)[C@H](O)[C@@H]3OP(=O)(S)OC[C@H]3O[C@@H](n4ccc(=O)[nH]c4=O)[C@H](O)[C@@H]3OP(=O)(S)OC[C@H]3O[C@@H](n4ccc(=O)[nH]c4=O)[C@H](O)[C@@H]3OP(=O)(S)OCC(O)COP(=O)(S)O[C@H]3[C@@H](O)[C@H](n4ccc(=O)[nH]c4=O)O[C@@H]3COP(=O)(S)O[C@H]3[C@@H](O)[C@H](n4ccc(=O)[nH]c4=O)O[C@@H]3COP(=O)(S)O[C@H]3[C@@H](O)[C@H](n4ccc(N)nc4=O)O[C@@H]3COP(=O)(S)O[C@H]3[C@@H](O)[C@H](n4ccc5c(=O)[nH]c(N)nc54)O[C@@H]3COP(=O)(S)O[C@H]3[C@@H](O)[C@H](n4cnc5c(N)ncnc54)O[C@@H]3COP(=O)(S)O[C@H]3[C@@H](O)[C@H](n4ccc5c(=O)[nH]c(N)nc54)O[C@@H]3COP(=O)(S)O[C@H]3[C@@H](O)[C@H](n4ccc(=O)[nH]c4=O)O[C@@H]3COP(=O)(S)O[C@H]3[C@@H](O)[C@H](n4ccc5c(=O)[nH]c(N)nc54)O[C@@H]3COP(=O)(S)O[C@H]3[C@@H](O)[C@H](n4ccc(=O)[nH]c4=O)O[C@@H]3COP(=O)(S)O[C@H]3[C@@H](O)[C@H](n4ccc(=O)[nH]c4=O)O[C@@H]3COP(=O)(S)O[C@H]3[C@@H](O)[C@H](n4ccc(N)nc4=O)O[C@@H]3CO)[C@H]2O)c(=O)n1 (stereo partly drawn) | 403 | 138 | 1020
2 | Active | 84 | Active | 1.6 | inactive | inactive | Nc1ccn([C@@H]2O[C@H](CO[C@H]3[C@@H](O)[C@H](n4cnc5c(N)ncnc54)O[C@@H]3COP(=O)(S)O[C@H]3[C@@H](O)[C@H](n4ccc5c(=O)[nH]c(N)nc54)O[C@@H]3COP(=O)(S)O[C@H]3[C@@H](O)[C@H](n4ccc(=O)[nH]c4=O)O[C@@H]3COP(=O)(S)O[C@H]3[C@@H](O)[C@H](n4cnc5c(N)ncnc54)O[C@@H]3COP(=O)(S)O[C@H]3[C@@H](O)[C@H](n4ccc5c(=O)[nH]c(N)nc54)O[C@@H]3COP(=O)(S)O[C@H]3[C@@H](O)[C@H](n4ccc(=O)[nH]c4=O)O[C@@H]3CO)[C@@H](OP(=O)(S)OC[C@H]3O[C@@H](n4ccc5c(=O)[nH]c(N)nc54)[C@H](O)[C@@H]3OP(=O)(S)OC[C@H]3O[C@@H](n4cnc5c(N)ncnc54)[C@H](O)[C@@H]3OP(=O)(S)OC[C@H]3O[C@@H](n4ccc(=O)[nH]c4=O)[C@H](O)[C@@H]3OP(=O)(S)OC[C@H]3O[C@@H](n4ccc(=O)[nH]c4=O)[C@H](O)[C@@H]3OP(=O)(S)OCC(O)COP(=O)(S)O[C@H]3[C@@H](O)[C@H](n4ccc(=O)[nH]c4=O)O[C@@H]3COP(=O)(S)O[C@H]3[C@@H](O)[C@H](n4ccc(=O)[nH]c4=O)O[C@@H]3COP(=O)(S)O[C@H]3[C@@H](O)[C@H](n4cnc5c(N)ncnc54)O[C@@H]3COP(=O)(S)O[C@H]3[C@@H](O)[C@H](n4ccc5c(=O)[nH]c(N)nc54)O[C@@H]3COP(=O)(S)O[C@H]3[C@@H](O)[C@H](n4ccc(N)nc4=O)O[C@@H]3CO[C@H]3[C@@H](O)[C@H](n4cnc5c(N)ncnc54)O[C@@H]3COP(=O)(S)O[C@H]3[C@@H](O)[C@H](n4ccc5c(=O)[nH]c(N)nc54)O[C@@H]3COP(=O)(S)O[C@H]3[C@@H](O)[C@H](n4ccc(=O)[nH]c4=O)O[C@@H]3COP(=O)(S)O[C@H]3[C@@H](O)[C@H](n4cnc5c(N)ncnc54)O[C@@H]3COP(=O)(S)O[C@H]3[C@@H](O)[C@H](n4ccc5c(=O)[nH]c(N)nc54)O[C@@H]3COP(=O)(S)O[C@H]3[C@@H](O)[C@H](n4ccc(=O)[nH]c4=O)O[C@@H]3CO)[C@H]2O)c(=O)n1 (stereo partly drawn) | 0 | 183 | 102
